# Bioassay records as filed in PubChem.
# F508del corr: correctors of CFTR F508del function in bronchial epithelial cells; CFBE cells, YFP halide quenching; stimulated with forskolin plus potentiator P3; % fluorescence drop versus neutral controls; activity (quench increase), % at 7.58 µM; 0.36% of 350,000 active; AID 720511;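 active = mean added fluorescence quench of at least 8% versus neutral control, with both replicates also reaching 8%; inconclusive = only one of the mean or replicate conditions met; inactive = mean below 8% and not both replicates reaching 8%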;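 note: cells transiently co-express mutant CFTR-F508del with the halide-sensitive YFP; corrector assay measuring rescue of mutant channel to the surface after 24 h compound exposure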
# DENV2 CPE: protects cells from dengue virus 2 cytopathic effect. DENV2-infected cells, cytopathic effect rescue, plate reader. CPE inhibition, % at 9.99 µM. 1.7% of 350,000 active. AID 651640; in the data active = CPE inhibition above about 20%, passing the limit was not always enough; inconclusive = no clear call, values can overlap the other calls; tested in BHK-21 cells;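 note: 0% = median of neutral control wells and 100% = median of positive control wells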
# Cneo AK release: causes C. neoformans cell lysis; adenylate kinase release luminescence, 4 h; normalised: neutral wells 0, clomiphene wells 100; lysis activity, % at 15 µM; 0.2% of 360,000 active;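 active = mean lysis activity across replicates of at least 80%, whatever share of replicates individually reach that level; inactive = mean lysis activity below 80%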
#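 Schedule: static 4 h at 37 °C with compound, 1 h detection; system: C. neoformans cells; benchmarks: Clomiphene as positive control; buffer or medium: fresh YPD medium; measure: luminescence rise reflecting yeast cell lysis; measured by: luminescent adenylate kinase detection reagent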
# FN deposit inh: fibronectin deposition inhibition; AH1F fibroblasts, Alexa488-fibronectin deposition fluorescence, overnight; 0.086% of 350,000 active; inhibition, % at 12.6 µM;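 active = mean inhibition across replicates of 30% or more, regardless of how many single replicates reach that level; inconclusive = mean under 30% yet at least half of replicates reach 30%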;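 note: positive control wells lacked labelled fibronectin entirely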
#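 Material: AH1F fibroblast monolayer depositing Alexa488-labelled fibronectin into matrix | Input: 10000 AH1F cells/well | Medium: DMEM plus 2% serum, read in PBS | Reagent: Alexa488-fibronectin, 24 nM final in well | Compound dosing: One dose per compound, pinned | Schedule: 1 h adhesion, overnight exposure | Measured by: Fluorescence at 485 nm excitation, 525 nm emission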
# PGC1a acetyl inh: PGC1a acetylation modulation, inhibitor mode; U2OS PGC1a acetylation, AlphaScreen anti-acetyl-lysine; with virally co-expressed GCN5 acetyltransferase; inhibition, % at 15.6 µM; 0.17% of 350,000 active; AID 651687;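 active = every replicate shows inhibition of at least 40%; inconclusive = mean inhibition at least 40% but some replicate below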;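 note: 0% = neutral control wells and 100% = positive control wells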
# Xi reactivation: reactivates the inactive X chromosome in mouse fibroblasts; 0.055% of 360,000 active; XiGFP mouse fibroblasts, % GFP-positive cells imaging, 3 d; cells co-treated with 5-aza-dC sensitizer; scaled so ellipticine positive control = 100%; activation, % at 7.58 µM; AID 743238;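 active = mean normalized replicate activation at least 10% and every replicate at or above 10%; inconclusive = only one of the two criteria met; inactive = mean below 10% and not all replicates reach 10%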;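 note: 0% = median of on-plate neutral control wells and 100% = ellipticine 6 µM median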
#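 System: 68-5-11 XiGFP fibroblast line; Timing: 3 days compound exposure; Compound dosing: one concentration, pinned; Benchmarks: positive control ellipticine, 6 µM final; Buffer or medium: DMEM containing 5-aza-dC.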
# Active calls of the source: *; ? = inconclusive; · = no result shown. The list is not random: actives were taken first. Their share in the collection is about 1.9%.
SMILES,F508del corr,DENV2 CPE,Cneo AK release,FN deposit inh,PGC1a acetyl inh,Xi reactivation
COC(=O)c1[nH]c2ccccc2c1NC(=O)/C=C/c1ccc2c(c1)OCO2,3,38*,1,0,-4,0
COc1ccc(N2C(=O)N3[C@H](c4cccc(C)c4)[C@@H]4C(=O)N(Cc5ccccc5)C(=O)[C@@H]4[C@]3(Cc3ccccc3)C2=O)cc1,0,82*,·,-6,·,0
C[C@H](CO)N1C[C@H](C)[C@H](CN(C)Cc2ccc(C(=O)O)cc2)Oc2ccc(NC(=O)C3CCCCC3)cc2CC1=O,3,-12,-2,·,11,0
C[C@H](CO)N1C[C@H](C)[C@H](CN(C)C(=O)Nc2cccc(F)c2)OCc2cn(nn2)CCCC1=O,-2,-1,53,-1,-1,0
Cc1ccccc1-c1cnc2c(c1)C(=O)N([C@@H](C)CO)C[C@H](C)[C@H](CN(C)Cc1cncnc1)O2,-2,·,·,·,9,-1
COc1ccc(Cl)cc1NC(=O)CSc1nc(N2CCOCC2)nc(N2CCOCC2)n1,0,-13,0,4,11,0
O=C(NCc1cccc(F)c1)Nc1nnc([C@H]2C[C@H](O)[C@@H](CO)O2)s1,-1,31*,-2,3,-12,0
C[C@H]1CN([C@@H](C)CO)S(=O)(=O)c2ccc(-c3cccc(F)c3)cc2O[C@H]1CN(C)S(=O)(=O)c1ccc(F)cc1,7,-2,-6,2,8,0
Cc1ccc(C(=O)C(C)OC(=O)Cc2c[nH]c3ccccc23)cc1 (configuration not stated),-1,27*,6,-1,·,0
O=C(CC(F)(F)F)N1C[C@@H]2[C@H](c3ccccc31)[C@@H](CO)N2C(=O)c1cccnc1,-1,23*,-1,·,10,0
COc1cccc(-c2cc(C(=O)NC3CCCC3)c3ccccc3n2)c1,0,-1,1,-4,4,0
O=C(NCc1ccccc1)[C@@H]1[C@@H](CO)[C@@H]2Cn3c(ccc(-c4cccnc4)c3=O)[C@@H]2N1Cc1cocn1,·,·,·,·,·,0
CC(C)C(=O)Nc1nnc(S(=O)(=O)N2CCc3ccccc32)s1,1,107*,0,-6,0,0
CCOC(=O)CCc1c(C)c2c(C)nn(-c3ccccc3)c2[nH]c1=O,-2,37*,1,-2,-7,0
C[C@H](CO)N1C[C@H](C)[C@H](CN(C)C(=O)c2ccccc2)Oc2cc(C3=CCCC3)ccc2S1(=O)=O,-3,27*,-1,·,-4,1
CCC(=O)N1[C@@H]2Cn3c(ccc(C4=CCCCC4)c3=O)[C@H]1[C@@H](C(=O)N[C@H](C)c1ccccc1)[C@@H]2CO,-4,-1,93*,·,·,0
COCC(=O)Nc1ccc2c(c1)C(=O)N(C)[C@@H]1CC[C@@H](CC(=O)NCCc3ccccc3)O[C@@H]1CO2,-1,7,3,-8,1,0
CC(C)NC(=O)N(C)C[C@@H]1Oc2cc(C#CC3CC3)ccc2S(=O)(=O)N([C@@H](C)CO)C[C@@H]1C,-2,12,0,·,-12,0
CN(C)CC(=O)N[C@H]1C[C@@H]2O[C@H](CO)CC[C@@H]2O[C@@H]1CCc1ccc(C2=CCCCC2)cc1,-4,8,·,·,-12,·
CCC(=O)N1CC2(CN(Cc3ccccc3Cl)C2)c2c([nH]c3cc(OC)ccc23)[C@H]1CO,4,0,·,·,-4,0
CCCC(=O)Nc1ccc2c(c1)OC[C@H](C)N(Cc1ccccc1F)C[C@H](C)[C@@H](OC)CN(C)C2=O,-1,21*,8,8,-6,0
C[C@H](CO)N1C[C@H](C)[C@H](CN(C)C(=O)CN(C)C)Oc2cc(-c3ccncc3)ccc2S1(=O)=O,2,2,1,·,-15,-1
CCC(=O)N1[C@@H]2c3ccc(-c4cccc(F)c4)c(=O)n3C[C@@H]2[C@@H](CO)[C@@H]1C(=O)OC,0,76*,-2,·,2,0
COc1ccc(NC(=O)N(C)C[C@@H]2Oc3ccc(NC(=O)CCC(F)(F)F)cc3CC(=O)N([C@@H](C)CO)C[C@@H]2C)cc1,3,1,2,-8,-2,0
O=C(c1ccccc1F)N1C[C@@H]2O[C@H](CNS(=O)(=O)c3ccccc3)CC[C@@H]21,2,61*,·,·,·,·
COc1cccc(-c2ccc3c(c2)O[C@H](CN(C)Cc2cncnc2)[C@H](C)CN([C@@H](C)CO)S3(=O)=O)c1,0,28*,-1,2,-1,-1
CC(C)CNC(=O)C1(C)CCCN1C(=O)c1cncc(Br)c1 (configuration not stated),4,26*,2,-4,-12,0
C[C@H]1CN([C@@H](C)CO)C(=O)c2cc(-c3ccc(F)cc3)cnc2O[C@@H]1CN(C)C(=O)Cc1ccccc1,1,7,-1,·,-7,0
